Source: PMC7359933 (Clinical and Translational Science, 2020)
Like-named read-outs stand apart in the source and are kept apart here. Marks after values point to notes of the source that are not given here. Each block holds one compound with its values, some of them ahead of it.

Key:
QTc interval = conditions: cited from earlier work
healthy volunteers [1] = assay: Thorough QT/QTc study part 2: Holter ECG, Fridericia-corrected QT interval; type: in vivo, human; conditions: for Mean difference vs. placebo (90% CI), msec ddQTcF: MOX 400 mg (C–D); for Mean change from baseline, msec ddQTcF: MOX 400 mg single dose (C)
Method in brief: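 Healthy subjects, randomized four-period crossover with 10-day washouts, fed: oral fostemsavir 1,200 mg q.d. or 2,400 mg b.i.d. for 7 days, placebo b.i.d., or single moxifloxacin 400 mg on day 7. Triplicate ECGs from 24-h Holter, read centrally. Baseline is the mean of day-1 predose readings; readings 0.5–22.25 h post-dose on day 7. Linear mixed model gives 90% CI; bound 10 msec; assay sensitivity >5 msec at 2–4 h.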

healthy volunteers [2] = system: healthy volunteers; set-up: species or system human; conditions: final linear concentration‐ddQTcF model
dog = conditions: nonclinical assessment of fostemsavir or TMR ref unpublished data; cited from earlier work
[3] = cited from earlier work
[4] = heavily treatment‐experienced HIV‐1 infected patients, fostemsavir 600 mg b.i.d., BRIGHTE (NCT02362503) ref 22; cited from earlier work
[5] = cited from earlier work; remark: listed apart in the source
[6] = cited from earlier work; remark: listed apart in the source
[7] = ritonavir 100 mg (q.d. or b.i.d.) ref 18, 21; cited from earlier work
[8] = cited from earlier work; remark: listed apart in the source

SMILES: Cc1cc(/C=C/C#N)cc(C)c1Nc1ccnc(Nc2ccc(C#N)cc2)n1 [rilpivirine]
QTc prolongation, one‐sided 95% CI upper bound (QTc interval; supratherapeutic dose 75 mg ref 11): 15.3 ms | QTc prolongation, one‐sided 95% CI upper bound (QTc interval; therapeutic dose 25 mg ref 11): 8.2 ms

Intercept θ1, bootstrap parameter estimate for n = 1,000 (90% CI) (healthy volunteers [2]): –0.727 (–2.500, 1.072) msec | Intercept θ1, population mean estimate (% RSE) (healthy volunteers [2]): –0.783 (139) msec | Slope θ2, population mean estimate (% RSE) (healthy volunteers [2]): 0.00126 (7.9) msec per ng/mL TMR
SMILES: COc1cnc(-n2cnc(C)n2)c2[nH]cc(C(=O)C(=O)N3CCN(C(=O)c4ccccc4)CC3)c12 [TMR, temsavir]
relationship of ddQTcF with plasma TMR concentration (healthy volunteers [1]; graphical assessment, part 2 data): positive linear relationship | Slope θ2, bootstrap parameter estimate for n = 1,000 (90% CI) (healthy volunteers [2]): 0.00126 (0.0011, 0.00142) msec per ng/mL TMR | maximum observed TMR concentrations indicating cardiovascular liability (dog): ≥ 3,600 ng/mL | membrane permeability [3]: good | geometric mean TMR peak plasma concentration (Cmax) [4]: 1,770 ng/mL | effect of renal impairment on Cmax [5]: no effect | influence of hepatic impairment on Cmax [6]: < 1.72 fold

SMILES: COc1c(N2C[C@@H]3CCCN[C@@H]3C2)c(F)cc2c(=O)c(C(=O)O)cn(C3CC3)c12 [MOX, moxifloxacin, reference compound]
Mean difference vs. placebo (90% CI), msec ddQTcF (healthy volunteers [1]; day 7, 0.5 hour): 0.42 (–1.73, 2.58) msec | Mean difference vs. placebo (90% CI), msec ddQTcF (healthy volunteers [1]; day 7, 1 hour): 2.95 (0.80, 5.10) msec | Mean difference vs. placebo (90% CI), msec ddQTcF (healthy volunteers [1]; day 7, 2 hour): 8.69 (6.57, 10.82)^a msec | Mean difference vs. placebo (90% CI), msec ddQTcF (healthy volunteers [1]; day 7, 3 hour): 10.43 (8.32, 12.54)^b msec | Mean difference vs. placebo (90% CI), msec ddQTcF (healthy volunteers [1]; day 7, 4 hour): 10.33 (8.22, 12.44)^c msec | Mean difference vs. placebo (90% CI), msec ddQTcF (healthy volunteers [1]; day 7, 5 hour): 8.83 (6.72, 10.94) msec | Mean difference vs. placebo (90% CI), msec ddQTcF (healthy volunteers [1]; day 7, 6 hour): 7.98 (5.87, 10.09) msec | Mean difference vs. placebo (90% CI), msec ddQTcF (healthy volunteers [1]; day 7, 8 hour): 8.05 (5.94, 10.17) msec | Mean difference vs. placebo (90% CI), msec ddQTcF (healthy volunteers [1]; day 7, 10 hour): 8.96 (6.85, 11.07) msec | Mean difference vs. placebo (90% CI), msec ddQTcF (healthy volunteers [1]; day 7, 11.5 hour): 8.75 (6.64, 10.86) msec | Mean difference vs. placebo (90% CI), msec ddQTcF (healthy volunteers [1]; day 7, 14 hour): 7.55 (5.44, 9.66) msec | Mean difference vs. placebo (90% CI), msec ddQTcF (healthy volunteers [1]; day 7, 15 hour): 5.64 (3.52, 7.75) msec | Mean difference vs. placebo (90% CI), msec ddQTcF (healthy volunteers [1]; day 7, 16 hour): 6.92 (4.81, 9.03) msec | Mean difference vs. placebo (90% CI), msec ddQTcF (healthy volunteers [1]; day 7, 22.25 hour): 6.19 (4.08, 8.30) msec | Mean change from baseline, msec ddQTcF (healthy volunteers [1]; day 7, 0.5 hour): –7.12 msec | Mean change from baseline, msec ddQTcF (healthy volunteers [1]; day 7, 1 hour): –4.82 msec | Mean change from baseline, msec ddQTcF (healthy volunteers [1]; day 7, 2 hour): –1.93 msec | Mean change from baseline, msec ddQTcF (healthy volunteers [1]; day 7, 3 hour): 0.40 ms | Mean change from baseline, msec ddQTcF (healthy volunteers [1]; day 7, 4 hour): 3.30 ms | Mean change from baseline, msec ddQTcF (healthy volunteers [1]; day 7, 5 hour): 4.16 ms | Mean change from baseline, msec ddQTcF (healthy volunteers [1]; day 7, 6 hour): –0.81 msec | Mean change from baseline, msec ddQTcF (healthy volunteers [1]; day 7, 8 hour): –0.74 msec | Mean change from baseline, msec ddQTcF (healthy volunteers [1]; day 7, 10 hour): 5.78 ms | Mean change from baseline, msec ddQTcF (healthy volunteers [1]; day 7, 11.5 hour): 1.83 ms | Mean change from baseline, msec ddQTcF (healthy volunteers [1]; day 7, 14 hour): 0.60 ms | Mean change from baseline, msec ddQTcF (healthy volunteers [1]; day 7, 15 hour): 1.49 ms | Mean change from baseline, msec ddQTcF (healthy volunteers [1]; day 7, 16 hour): 5.41 ms | Mean change from baseline, msec ddQTcF (healthy volunteers [1]; day 7, 22.25 hour): 2.73 ms | lower bound of multiplicity‐adjusted 90% CI of ddQTcF (assay sensitivity) (healthy volunteers [1]; moxifloxacin 400 mg, at 2, 3, and 4 hours): above 5 msec

SMILES: CC(C)c1nc(CN(C)C(=O)N[C@H](C(=O)N[C@@H](Cc2ccccc2)C[C@H](O)[C@H](Cc2ccccc2)NC(=O)OCc2cncs2)C(C)C)cs1 [ritonavir]
increase in TMR plasma Cmax [7]: 45–53%

SMILES: CC(C)c1nc(CN(C)C(=O)N[C@@H](CCN2CCOCC2)C(=O)N[C@H](CC[C@H](Cc2ccccc2)NC(=O)OCc2cncs2)Cc2ccccc2)cs1 [cobicistat]
increase in Cmax compared to without concomitant cobicistat ([8]; coadministration with cobicistat ref 21, 22): 1.71 fold | increase in TMR plasma Cmax ([8]; cobicistat 150 mg q.d. ref 18, 21): 71%
